The source made the active and inactive calls.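 How the source made its calls: active means progeny virus titer drops over tenfold versus the untreated infected control, meaning log virus titer change below -1; inactive means the rest.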

The values that follow come from PubChem BioAssay AID540320 (Southern Research Specialized Biocontainment Screening …, 2011).

The test system of the assay is HEp-2 cells, RSV plaque reduction, virus titer. The assay is described as follows: RSV replication inhibitors by plaque titer, orthogonal assay for RSV antiviral project, plaque reduction, HEp-2 cells, set 3 (AID 540320). The following applies: at 10 µM; hits give low values. An outline of the steps: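 Test system: HEp-2 cells infected with RSV Long strain | Reagent: RSV Long, MOI 0.1 | Timing: 48 h compound exposure at 37 °C after infection | Detection: Plaque assay on fresh HEp-2, PFA fixation, neutral red staining | Control set: Ribavirin 35 µM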
Take `Cc1ccc(Cn2c(=O)n(Cc3ccc(C(=O)Nc4nccs4)cc3)c(=O)c3ccccc32)cc1`: the log virus titer change is -0.01 (inactive).

Consider `Cc1ccc(F)cc1NC(=O)[C@@H]1CCCN1S(=O)(=O)c1cccc2cccnc12`, for which the log virus titer change was -0.33 (inactive). `Cc1ccc(Cn2c(=O)n(Cc3ccc(C(=O)Nc4ccncc4)cc3)c(=O)c3ccccc32)cc1`: the log virus titer change is -3.25.

As for `Cc1cc(NC(=O)[C@@H]2CCCN2S(=O)(=O)c2cccc3cccnc23)n(C(C)(C)C)n1`, the log virus titer change is -0.71 (inactive). As to `COCCCNC(=O)c1ccc(Cn2c(=O)c3ccccc3n(Cc3ccc(Br)cc3)c2=O)cc1`, the log virus titer change was -4.51. For `Cc1ccc(Cn2c(=O)n(Cc3ccc(C(=O)NC(C)(C)C)cc3)c(=O)c3ccccc32)cc1`, the log virus titer change is -5.38.

As for `COCCCNC(=O)c1ccc(Cn2c(=O)c3ccccc3n(Cc3ccc([N+](=O)[O-])cc3)c2=O)cc1`, the log virus titer change was -4.94. Take `Cc1cccc(NC(=O)[C@@H]2CCCN2S(=O)(=O)c2cccc3cccnc23)c1C`: the log virus titer change is -0.39 (inactive). Take `COCCCNC(=O)c1ccc(Cn2c(=O)c3ccc(Br)cc3n(Cc3ccc(C)cc3)c2=O)cc1`: the log virus titer change is -0.31 (inactive). `COCCCNC(=O)c1ccc(Cn2c(=O)c3ccccc3n(Cc3ccc(C)c(C(F)(F)F)c3)c2=O)cc1`: the log virus titer change was -2.37. As for `COCCCNC(=O)c1ccc(Cn2c(=O)c3ccccc3n(Cc3ccc(C(F)(F)F)cc3)c2=O)cc1`, the figure is -2.66; as for `COCCCNC(=O)c1ccc(Cn2c(=O)c3ccccc3n(Cc3ccc4nonc4c3)c2=O)cc1`, -2.05; as for `Cc1ccc(Cn2c(=O)n(Cc3ccc(C(=O)Nc4cc(C)nc5ccccc45)cc3)c(=O)c3ccccc32)cc1`, -0.61 (inactive). On to `COCCCNC(=O)c1ccc(Cn2c(=O)c3ccccc3n(Cc3ccc(Cl)cc3)c2=O)cc1`, for which the log virus titer change is -3.12. As for `COCCCNC(=O)c1ccc(Cn2c(=O)c3ccccc3n(Cc3ccc(OC)cc3)c2=O)cc1`, the figure is -2.72.
